BindingDB's records for doi:10.1021/jm9600205 (National Institute of Diabetes, 1996)
pKi: −log10 of the molar value.

Biological target: Adenosine receptor A2a (Rattus norvegicus, UniProt P30543)
Experiment: Displacement of [3H]-CGS- 21680 binding to Adenosine A2A receptor in rat striatal membranes
How it was run: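 Adenosine deaminase (3 units/mL) present during preparation, 30 min preincubation at 30 °C and incubation. At least five competitor concentrations over 3 orders of magnitude.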

Chain of Adenosine receptor A2a (P30543 whole entry): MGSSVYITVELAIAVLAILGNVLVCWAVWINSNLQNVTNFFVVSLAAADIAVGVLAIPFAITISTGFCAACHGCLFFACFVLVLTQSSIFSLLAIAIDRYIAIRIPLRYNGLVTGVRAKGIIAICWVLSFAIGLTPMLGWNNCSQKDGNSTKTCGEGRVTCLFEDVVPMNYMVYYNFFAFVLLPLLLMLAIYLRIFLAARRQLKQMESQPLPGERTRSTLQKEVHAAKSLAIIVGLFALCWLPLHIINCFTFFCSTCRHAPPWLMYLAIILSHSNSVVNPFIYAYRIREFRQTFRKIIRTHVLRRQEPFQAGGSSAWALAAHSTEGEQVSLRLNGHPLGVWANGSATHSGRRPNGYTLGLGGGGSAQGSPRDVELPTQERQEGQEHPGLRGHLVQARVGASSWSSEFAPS

pKi | SMILES
4.34 | CCOC(=O)C1=C(C)N=C(C)C(C(=O)OC)C1C (configuration not stated) [2,4,6-Trimethyl-1,4-dihydro-pyridine-3,5-dicarboxylic acid 3-ethyl ester 5-methyl ester]
4.44 | CCOC(=O)C1=C(c2ccccc2)N=C(C)C(C(=O)OCC)C1C (configuration not stated) [2,4-Dimethyl-6-phenyl-1,4-dihydro-pyridine-3,5-dicarboxylic acid diethyl ester]
